The source made the active and inactive calls. The rule behind the calls is not given here.
Assays:
[1] = biological target: T1, NAD-dependent protein deacetylase sirtuin-1 (Homo sapiens) (UniProt Q96EB6); assay: Binding affinity to His6-tagged SIRT1 (unknown origin) expressed in Escherichia coli BL21 (DE3) assessed as increase in thermal stability at 0.1 mM and 41.5 degreeC using H3K18Ac peptide as substrate incubated for 10 mins in presence of NAD+ by SYPRO orange thermal shift assay
T1 sequence (whole entry): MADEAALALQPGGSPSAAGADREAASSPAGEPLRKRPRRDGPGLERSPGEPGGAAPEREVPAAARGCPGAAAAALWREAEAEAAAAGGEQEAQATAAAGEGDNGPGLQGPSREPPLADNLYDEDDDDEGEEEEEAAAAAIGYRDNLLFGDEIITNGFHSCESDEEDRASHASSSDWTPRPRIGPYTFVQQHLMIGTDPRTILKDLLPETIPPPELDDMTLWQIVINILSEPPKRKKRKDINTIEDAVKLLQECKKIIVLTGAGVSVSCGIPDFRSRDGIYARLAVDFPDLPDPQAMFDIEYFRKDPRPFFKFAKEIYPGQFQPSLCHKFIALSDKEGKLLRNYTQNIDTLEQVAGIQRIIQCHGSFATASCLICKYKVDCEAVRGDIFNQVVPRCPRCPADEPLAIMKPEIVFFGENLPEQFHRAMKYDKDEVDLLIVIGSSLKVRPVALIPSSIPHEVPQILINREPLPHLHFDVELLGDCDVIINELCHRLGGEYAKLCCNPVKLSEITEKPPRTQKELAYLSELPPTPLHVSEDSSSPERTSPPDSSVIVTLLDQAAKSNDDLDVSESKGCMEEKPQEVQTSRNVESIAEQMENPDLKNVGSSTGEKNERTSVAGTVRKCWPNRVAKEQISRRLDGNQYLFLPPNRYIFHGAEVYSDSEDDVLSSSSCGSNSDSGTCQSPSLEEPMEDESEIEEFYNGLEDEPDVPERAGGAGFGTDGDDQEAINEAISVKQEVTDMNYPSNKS

[2] = biological target: T1, NAD-dependent protein deacetylase sirtuin-1 (Homo sapiens); assay: Inhibition of His6-tagged SIRT1 (unknown origin) expressed in Escherichia coli BL21 (DE3) deacetylation activity incubated for 30 mins in presence of NAD+; settings: dose 0.04-10 µM
[3] = biological target: T2, NAD-dependent protein deacetylase sirtuin-3, mitochondrial (Homo sapiens) (UniProt Q9NTG7); assay: Binding affinity to His6-tagged/TEV fused SIRT3 (unknown origin) expressed in Escherichia coli BL21 (DE3) assessed as thermal stability at 90 uM using H3K18Ac as substrate incubated for 20 mins in presence of NAD+ by GloMelt thermal shift assay
T2 sequence (whole entry): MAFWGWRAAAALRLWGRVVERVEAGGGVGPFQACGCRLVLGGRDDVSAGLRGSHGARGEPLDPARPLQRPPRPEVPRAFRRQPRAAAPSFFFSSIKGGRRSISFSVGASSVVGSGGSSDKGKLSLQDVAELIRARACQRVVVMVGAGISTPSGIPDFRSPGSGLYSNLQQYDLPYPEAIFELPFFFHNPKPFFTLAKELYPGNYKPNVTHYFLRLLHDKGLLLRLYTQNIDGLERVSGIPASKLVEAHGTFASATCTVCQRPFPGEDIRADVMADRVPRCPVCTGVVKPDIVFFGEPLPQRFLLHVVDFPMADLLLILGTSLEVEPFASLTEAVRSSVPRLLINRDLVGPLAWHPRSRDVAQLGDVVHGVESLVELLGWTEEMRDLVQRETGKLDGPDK
How it was run: (§1)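 SirT1 or SirT3 at 8 µM with 1 mM NAD⁺ and 0.25 mM H3K18ac; SirT2 at 16 µM with 1 mM NAD⁺ and 0.5 mM H4K16ac. Compound 90 µM, 20 min RT before dye addition and melting; ΔTm from melting curves.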

[4] = biological target: T1, NAD-dependent protein deacetylase sirtuin-1 (Homo sapiens); assay: Binding affinity to His6-tagged SIRT1 (unknown origin) expressed in Escherichia coli BL21 (DE3) assessed as thermal stability at 90 uM using H3K18Ac as substrate incubated for 20 mins in presence of NAD+ by GloMelt thermal shift assay; how it was run: as §1
[5] = biological target: T1, NAD-dependent protein deacetylase sirtuin-1 (Homo sapiens); assay: Inhibition of His6-tagged SIRT1 (unknown origin) expressed in Escherichia coli BL21 (DE3) at 1 uM using Fluor-de-Lys-Ac-Gly-Gly-Lys(ac)-AMC peptide as substrate incubated for 5 mins by fluorescence assay
How it was run: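 Conditions as the FLucK529ac deacetylase assay (100 nM SirT1, sirtuin buffer 2) but with 10 µM Ac-Gly-Gly-Lys(ac)-AMC substrate and inhibitors at 1 µM. Stopped with equal volume 2× trypsin (0.1 mg/mL); released coumarin read after 5 min RT, ex 355/em 460 nm.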

[6] = biological target: T3, NAD-dependent protein deacetylase sirtuin-2 (Homo sapiens) (UniProt Q8IXJ6); assay: Binding affinity to His6-tagged/TEV fused SIRT2 (unknown origin) expressed in Escherichia coli BL21 (DE3) assessed as thermal stability at 90 uM using H4K16Ac as substrate incubated for 20 mins in presence of NAD+ by GloMelt thermal shift assay; how it was run: as §1
T3 sequence (whole entry): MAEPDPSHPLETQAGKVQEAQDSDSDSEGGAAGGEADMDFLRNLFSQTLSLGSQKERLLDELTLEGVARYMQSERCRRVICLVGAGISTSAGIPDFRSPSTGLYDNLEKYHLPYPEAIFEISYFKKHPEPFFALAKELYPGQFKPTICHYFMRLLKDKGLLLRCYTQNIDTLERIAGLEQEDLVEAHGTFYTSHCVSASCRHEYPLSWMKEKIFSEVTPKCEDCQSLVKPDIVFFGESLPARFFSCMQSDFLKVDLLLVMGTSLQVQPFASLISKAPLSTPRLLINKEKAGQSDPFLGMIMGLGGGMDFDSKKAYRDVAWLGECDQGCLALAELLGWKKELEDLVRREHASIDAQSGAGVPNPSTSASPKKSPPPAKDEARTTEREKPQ

Activity [1]	inhibition [2]	Activity [3]	Activity [4]	inhibition [5]	Activity [6]	SMILES
Active	Dose-Dependent Effect	–	–	–	–	NC(=O)C1CCCc2c1[nH]c1ccc(Cl)cc21 (stereo unspecified)
Active	Dose-Dependent Effect	inactive	Active	inactive	inactive	NC(=O)C1CN(Cc2ccc3nonc3c2)c2ccccc2O1 (stereo unspecified)
–	–	inactive	Active	–	inactive	N#Cc1ccccc1CN1CC(C(N)=O)Oc2ccccc21 (stereo in doubt; 4.27)

— ChEMBL document CHEMBL4834428
